Measurements of several laboratories.
Compare with care: the assays were run in different laboratories.
Target: Serine/threonine-protein kinase SIK1 (SIK1, Homo sapiens, UniProt P57059)

SMILES | observed | action | method | cells | concentration | quantity | value
Cc1cnn2ncc(-c3ccnc(N(C)C)n3)c2c1 | binding | – | – | – | 1 µM | remaining binding | 100%
CC(C)(O)[C@H]1CC[C@H](Nc2ccc3ncc(-c4cccc(C(F)(F)F)c4)n3n2)CC1 | enzyme activity | inhibitor | – | – | 1 µM | remaining activity | 62.8%
Cc1ccc(C(=O)Nc2ccc(CN3CCN(C)CC3)c(C(F)(F)F)c2)cc1C#Cc1cnc2cccnn12 | enzyme activity | inhibitor | – | – | 23.5 nM | remaining activity | 57%
O=C(Nc1cnn(-c2csc(C(=O)NC3COC3)c2)c1)Nc1c(F)cccc1Cl | enzyme activity | inhibitor | – | – | 5 µM | remaining activity | 98.3%
Cc1cc(NC(=O)c2cccc3cc(-c4cccc5[nH]nc(N)c45)ccc23)ccc1F | enzyme activity | inhibitor | – | – | 0.1 µM | activity vs control | 103%
CC(C)(C)c1nc2c(s1)c1nc(N)ncc1c1ccc(NS(=O)(=O)c3c(F)cccc3F)c(F)c12 | enzyme activity | inhibitor | radiometric | – | 1 µM | remaining activity | 90%
Cc1cnc(NC2CCOCC2)nc1-n1cnc(C(=O)NC(CN)c2cc(F)cc(Cl)c2)c1 (centres unmarked) | enzyme activity | inhibitor | radiometric | – | 1 µM | remaining activity | 109%
O=C(Nc1cnn(-c2csc(C(=O)NC3COC3)c2)c1)Nc1ccccc1Cl | enzyme activity | inhibitor | – | – | 5 µM | remaining activity | 102%
Cc1ccc(Nc2nccc(N(C)c3ccc4c(C)n(C)nc4c3)n2)cc1S(N)(=O)=O | enzyme activity | inhibitor | – | – | 0.3 µM | inhibition | 13%
CC(C)(C)c1nc(-c2cccc(NS(=O)(=O)c3c(F)cccc3F)c2F)c(-c2ccnc(N)n2)s1 | enzyme activity | inhibitor | radiometric | – | 1 µM | remaining activity | 98%
CN(c1nccc(-c2cnn3ncccc23)n1)C1CC1 | binding | – | – | – | 1 µM | remaining binding | 100%
COc1cc(Cl)c(C(=O)N[C@@H](CN[C@H]2CC[C@@H](N)CC2)Cc2ccc(C#N)cc2)cc1-c1ccc(CN[C@H](C)c2ccc(C)cc2)o1 | enzyme activity | inhibitor | – | – | 1 µM | remaining activity | 97%
CN(CCCC(F)(F)F)c1nccc(-c2cnn3ncccc23)n1 | binding | – | – | – | 1 µM | remaining binding | 100%
CCN1CCN(Cc2ccc(NC(=O)c3ccc(C)c(Oc4ccnc5[nH]ccc45)c3)cc2C(F)(F)F)CC1 | target engagement in cells | inhibitor | chemoproteomics | Huh-7 | 1 µM | inhibition | -51.3%
